As usually defined, the ΔTm is the shift of the melting midpoint relative to a reference.

Assay [1] has as its target Tyrosine-protein kinase Fes/Fps (Homo sapiens) (UniProt P07332). The assay can be described thus: Binding affinity to FES assessed as change in thermal denaturation at 10 uM by thermal stability shift assay. The gist of the method: (§1)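 Each compound was screened across a kinase panel by thermal stability shift assay. The read-out was the shift in protein melting temperature (ΔTm, in °C) relative to the unliganded kinase. A ΔTm of 4.0 °C served as the hit cutoff.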

Assay [2] deals with T1, Cyclin-G-associated kinase (Homo sapiens) (UniProt O14976).
T1 sequence (whole entry): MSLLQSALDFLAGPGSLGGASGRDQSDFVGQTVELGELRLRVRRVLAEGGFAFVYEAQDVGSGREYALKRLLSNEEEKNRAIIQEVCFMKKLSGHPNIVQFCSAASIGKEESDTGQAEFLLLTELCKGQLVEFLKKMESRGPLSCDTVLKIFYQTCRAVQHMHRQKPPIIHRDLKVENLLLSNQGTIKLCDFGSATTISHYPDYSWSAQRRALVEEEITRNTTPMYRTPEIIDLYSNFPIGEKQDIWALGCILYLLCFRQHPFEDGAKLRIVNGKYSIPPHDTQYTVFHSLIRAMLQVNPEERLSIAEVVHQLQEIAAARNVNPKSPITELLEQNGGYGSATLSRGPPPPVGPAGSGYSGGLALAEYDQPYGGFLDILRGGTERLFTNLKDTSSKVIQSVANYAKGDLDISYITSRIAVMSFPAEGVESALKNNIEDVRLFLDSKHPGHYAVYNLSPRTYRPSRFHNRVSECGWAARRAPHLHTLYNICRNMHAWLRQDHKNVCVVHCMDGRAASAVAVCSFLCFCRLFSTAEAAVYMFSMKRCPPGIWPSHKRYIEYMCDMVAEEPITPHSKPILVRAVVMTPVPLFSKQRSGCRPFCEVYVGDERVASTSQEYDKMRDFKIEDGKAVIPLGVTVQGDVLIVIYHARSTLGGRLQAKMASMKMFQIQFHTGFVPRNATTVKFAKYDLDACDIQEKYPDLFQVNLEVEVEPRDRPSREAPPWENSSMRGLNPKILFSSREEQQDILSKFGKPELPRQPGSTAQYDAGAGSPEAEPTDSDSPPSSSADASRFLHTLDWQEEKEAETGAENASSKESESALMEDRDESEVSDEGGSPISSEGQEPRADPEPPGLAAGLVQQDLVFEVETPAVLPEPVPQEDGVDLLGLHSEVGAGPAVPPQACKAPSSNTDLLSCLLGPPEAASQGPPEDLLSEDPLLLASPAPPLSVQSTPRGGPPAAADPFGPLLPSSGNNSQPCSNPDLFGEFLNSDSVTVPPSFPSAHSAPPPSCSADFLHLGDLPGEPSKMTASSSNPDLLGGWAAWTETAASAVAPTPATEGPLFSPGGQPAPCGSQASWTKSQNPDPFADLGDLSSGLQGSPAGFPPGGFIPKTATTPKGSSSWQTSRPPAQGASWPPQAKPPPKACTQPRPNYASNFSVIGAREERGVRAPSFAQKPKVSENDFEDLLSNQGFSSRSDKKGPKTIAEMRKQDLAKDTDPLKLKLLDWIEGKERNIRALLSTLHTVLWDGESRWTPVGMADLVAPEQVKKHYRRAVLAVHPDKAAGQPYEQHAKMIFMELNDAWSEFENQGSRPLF
The assay can be described thus: Binding affinity to GAK assessed as change in thermal denaturation at 10 uM by thermal stability shift assay. The gist of the method:
as §1

Assay [3] addresses Glycogen synthase kinase-3 beta (Homo sapiens) (UniProt P49841). The assay can be described thus: Binding affinity to GSK3-beta assessed as change in thermal denaturation at 10 uM by thermal stability shift assay. A digest of the protocol:
as §1

Assay [4] addresses Serine/threonine-protein kinase pim-1 (Homo sapiens, UniProt P11309). The assay can be described thus: Binding affinity to PIM1 assessed as change in thermal denaturation at 10 uM by thermal stability shift assay. A digest of the protocol:
as §1

The target in assay [5] is Protein kinase C gamma type (Homo sapiens) (UniProt P05129). The assay can be described thus: Binding affinity to PKCgamma assessed as change in thermal denaturation at 10 uM by thermal stability shift assay. The gist of the method:
as §1

In assay [6] the target is T2, cAMP-dependent protein kinase catalytic subunit PRKX (Homo sapiens) (UniProt P51817).
T2 sequence (whole entry): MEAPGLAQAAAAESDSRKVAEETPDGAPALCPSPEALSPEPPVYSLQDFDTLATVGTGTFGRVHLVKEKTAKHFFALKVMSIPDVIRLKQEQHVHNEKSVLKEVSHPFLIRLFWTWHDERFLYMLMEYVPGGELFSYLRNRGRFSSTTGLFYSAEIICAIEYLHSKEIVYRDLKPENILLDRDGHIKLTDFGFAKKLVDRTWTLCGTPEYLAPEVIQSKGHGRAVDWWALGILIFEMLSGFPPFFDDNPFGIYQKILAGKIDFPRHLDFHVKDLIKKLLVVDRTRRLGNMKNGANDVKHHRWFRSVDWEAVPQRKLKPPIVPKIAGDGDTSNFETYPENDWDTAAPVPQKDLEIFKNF
The assay can be described thus: Binding affinity to PRKX assessed as change in thermal denaturation at 10 uM by thermal stability shift assay. A digest of the protocol:
as §1

Assay [7] deals with Serine/threonine-protein kinase 33 (Homo sapiens) (UniProt Q9BYT3). The assay can be described thus: Binding affinity to STK33 assessed as change in thermal denaturation at 10 uM by thermal stability shift assay. A digest of the protocol: as §1
For assay [8], the target named is AP2-associated protein kinase 1 (Homo sapiens) (UniProt Q2M2I8). The assay can be described thus: Binding affinity to AAK1 assessed as change in thermal denaturation at 10 uM by thermal stability shift assay. A digest of the protocol:
as §1

In assay [9] the target is BMP-2-inducible protein kinase (Homo sapiens) (UniProt Q9NSY1). The assay can be described thus: Binding affinity to BIKE assessed as change in thermal denaturation at 10 uM by thermal stability shift assay. The gist of the method: as §1
The target of assay [10] is Dual specificity protein kinase CLK1 (Homo sapiens) (UniProt P49759). The assay can be described thus: Binding affinity to CLK1 assessed as change in thermal denaturation at 10 uM by thermal stability shift assay. A digest of the protocol:
as §1

Assay [11] has as its target Dual specificity protein kinase CLK4 (Homo sapiens) (UniProt Q9HAZ1). The assay can be described thus: Binding affinity to CLK4 assessed as change in thermal denaturation at 10 uM by thermal stability shift assay. A digest of the protocol:
as §1

Assay [12] addresses Death-associated protein kinase 3 (Homo sapiens) (UniProt O43293). The assay can be described thus: Binding affinity to N-terminus His6-tagged DAPK3 expressed in Escherichia coli BL21 (DE3) cells coexpressing pCOEX assessed as change in thermal denaturation at 10 uM by thermal stability shift assay. The gist of the method: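 DAPK3 was expressed in E. coli grown in TB with kanamycin and chloramphenicol at 37 °C, cooled to 25 °C, and induced with 0.5 mM IPTG. Binding was read as thermal-shift ΔTm in °C.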

The target of assay [13] is Ribosomal protein S6 kinase alpha-1 (Homo sapiens) (UniProt Q15418). The assay can be described thus: Binding affinity to RSK1 assessed as change in thermal denaturation at 10 uM by thermal stability shift assay.
Assay [14] has as its target TGF-beta receptor type-2 (Homo sapiens) (UniProt P37173). The assay can be described thus: Binding affinity to TGFBR2 assessed as change in thermal denaturation at 10 uM by thermal stability shift assay. The gist of the method:
as §1

Serine/threonine-protein kinase pim-1, sequence (P11309 whole entry, looked up): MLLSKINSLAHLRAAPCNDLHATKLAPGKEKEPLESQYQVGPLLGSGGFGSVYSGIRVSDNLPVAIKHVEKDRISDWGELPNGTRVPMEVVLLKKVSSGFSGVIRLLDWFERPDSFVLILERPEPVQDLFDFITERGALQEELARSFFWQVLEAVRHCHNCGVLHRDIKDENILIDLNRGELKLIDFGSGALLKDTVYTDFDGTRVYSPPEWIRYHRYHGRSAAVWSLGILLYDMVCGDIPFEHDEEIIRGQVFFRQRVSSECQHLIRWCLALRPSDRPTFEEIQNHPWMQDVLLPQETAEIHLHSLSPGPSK
Death-associated protein kinase 3 (Homo sapiens), sequence (O43293 whole entry, looked up): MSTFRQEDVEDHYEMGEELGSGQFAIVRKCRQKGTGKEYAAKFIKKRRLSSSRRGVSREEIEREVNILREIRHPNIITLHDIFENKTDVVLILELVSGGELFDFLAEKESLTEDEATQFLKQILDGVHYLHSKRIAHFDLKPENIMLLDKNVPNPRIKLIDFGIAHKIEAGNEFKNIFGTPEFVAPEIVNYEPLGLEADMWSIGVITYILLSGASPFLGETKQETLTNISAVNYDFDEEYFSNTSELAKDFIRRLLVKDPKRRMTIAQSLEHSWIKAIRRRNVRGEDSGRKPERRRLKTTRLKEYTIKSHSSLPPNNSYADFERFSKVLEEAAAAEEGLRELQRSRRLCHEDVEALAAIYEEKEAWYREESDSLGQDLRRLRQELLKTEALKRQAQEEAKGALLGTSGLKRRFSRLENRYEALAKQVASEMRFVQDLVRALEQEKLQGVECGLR
Dual specificity protein kinase CLK4 (Homo sapiens), sequence (Q9HAZ1 whole entry, looked up): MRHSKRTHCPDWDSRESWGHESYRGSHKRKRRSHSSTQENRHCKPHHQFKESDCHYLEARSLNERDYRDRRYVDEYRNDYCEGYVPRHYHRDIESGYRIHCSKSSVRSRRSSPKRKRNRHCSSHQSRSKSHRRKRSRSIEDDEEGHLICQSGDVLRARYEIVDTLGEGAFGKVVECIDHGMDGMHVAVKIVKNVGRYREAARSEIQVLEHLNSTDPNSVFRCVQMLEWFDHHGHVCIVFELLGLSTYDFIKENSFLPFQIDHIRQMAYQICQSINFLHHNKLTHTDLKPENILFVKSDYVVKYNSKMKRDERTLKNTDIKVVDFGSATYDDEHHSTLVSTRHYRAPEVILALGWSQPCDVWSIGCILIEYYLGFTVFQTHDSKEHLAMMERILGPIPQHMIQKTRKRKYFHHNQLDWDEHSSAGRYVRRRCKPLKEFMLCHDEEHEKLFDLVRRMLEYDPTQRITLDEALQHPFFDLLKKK
Tyrosine-protein kinase Fes/Fps (Homo sapiens), sequence (P07332 whole entry): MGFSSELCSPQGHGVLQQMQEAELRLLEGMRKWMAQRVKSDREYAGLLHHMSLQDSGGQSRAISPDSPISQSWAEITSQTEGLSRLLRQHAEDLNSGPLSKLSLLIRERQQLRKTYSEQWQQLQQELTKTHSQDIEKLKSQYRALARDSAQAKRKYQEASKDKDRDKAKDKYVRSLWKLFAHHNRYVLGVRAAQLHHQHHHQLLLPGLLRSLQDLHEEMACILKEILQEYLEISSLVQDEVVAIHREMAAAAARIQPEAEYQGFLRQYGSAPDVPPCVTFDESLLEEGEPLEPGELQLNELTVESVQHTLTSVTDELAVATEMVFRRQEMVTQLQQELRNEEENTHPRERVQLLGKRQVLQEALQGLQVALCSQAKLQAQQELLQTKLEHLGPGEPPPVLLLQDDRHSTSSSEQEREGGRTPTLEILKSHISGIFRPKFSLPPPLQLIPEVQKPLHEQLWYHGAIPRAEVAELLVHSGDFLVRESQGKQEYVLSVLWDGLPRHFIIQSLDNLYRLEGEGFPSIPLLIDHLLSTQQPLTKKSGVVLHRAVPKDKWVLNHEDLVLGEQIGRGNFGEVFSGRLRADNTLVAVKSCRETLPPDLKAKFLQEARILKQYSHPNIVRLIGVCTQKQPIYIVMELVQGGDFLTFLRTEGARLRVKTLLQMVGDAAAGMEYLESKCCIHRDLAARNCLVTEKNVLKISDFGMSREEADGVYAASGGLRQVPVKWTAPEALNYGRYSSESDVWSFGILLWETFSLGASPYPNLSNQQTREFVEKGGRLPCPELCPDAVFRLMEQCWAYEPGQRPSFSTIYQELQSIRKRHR
BMP-2-inducible protein kinase (Homo sapiens), sequence (Q9NSY1 whole entry, looked up): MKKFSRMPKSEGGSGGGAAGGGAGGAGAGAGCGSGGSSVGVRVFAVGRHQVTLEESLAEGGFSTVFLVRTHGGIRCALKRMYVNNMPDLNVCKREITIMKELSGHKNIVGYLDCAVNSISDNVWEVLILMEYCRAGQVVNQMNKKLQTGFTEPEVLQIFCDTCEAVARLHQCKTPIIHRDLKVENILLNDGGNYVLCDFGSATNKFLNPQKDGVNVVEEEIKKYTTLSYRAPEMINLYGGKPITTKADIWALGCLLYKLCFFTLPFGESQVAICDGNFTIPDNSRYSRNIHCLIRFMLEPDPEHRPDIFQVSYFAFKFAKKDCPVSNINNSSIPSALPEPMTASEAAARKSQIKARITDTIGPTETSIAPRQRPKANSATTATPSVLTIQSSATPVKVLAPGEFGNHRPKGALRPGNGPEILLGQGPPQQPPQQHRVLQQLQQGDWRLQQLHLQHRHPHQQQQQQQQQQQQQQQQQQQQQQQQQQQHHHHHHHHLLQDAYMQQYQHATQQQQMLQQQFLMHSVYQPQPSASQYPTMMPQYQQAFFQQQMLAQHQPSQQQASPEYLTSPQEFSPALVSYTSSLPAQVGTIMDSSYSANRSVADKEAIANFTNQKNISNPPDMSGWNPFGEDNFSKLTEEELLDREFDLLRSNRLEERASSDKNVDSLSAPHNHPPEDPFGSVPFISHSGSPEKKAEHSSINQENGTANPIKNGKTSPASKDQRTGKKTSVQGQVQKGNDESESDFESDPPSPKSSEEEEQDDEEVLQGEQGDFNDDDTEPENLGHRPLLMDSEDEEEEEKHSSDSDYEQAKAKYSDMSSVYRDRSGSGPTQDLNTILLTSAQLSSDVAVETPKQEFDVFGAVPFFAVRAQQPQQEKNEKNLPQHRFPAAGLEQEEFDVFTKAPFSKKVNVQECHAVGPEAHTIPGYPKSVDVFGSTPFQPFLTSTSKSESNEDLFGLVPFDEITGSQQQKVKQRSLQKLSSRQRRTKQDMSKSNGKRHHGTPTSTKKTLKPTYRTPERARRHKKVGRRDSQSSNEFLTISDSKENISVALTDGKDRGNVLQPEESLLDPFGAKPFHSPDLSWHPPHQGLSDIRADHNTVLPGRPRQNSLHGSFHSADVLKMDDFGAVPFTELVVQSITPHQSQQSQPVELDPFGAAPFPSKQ
TGF-beta receptor type-2 (Homo sapiens), sequence (P37173 whole entry): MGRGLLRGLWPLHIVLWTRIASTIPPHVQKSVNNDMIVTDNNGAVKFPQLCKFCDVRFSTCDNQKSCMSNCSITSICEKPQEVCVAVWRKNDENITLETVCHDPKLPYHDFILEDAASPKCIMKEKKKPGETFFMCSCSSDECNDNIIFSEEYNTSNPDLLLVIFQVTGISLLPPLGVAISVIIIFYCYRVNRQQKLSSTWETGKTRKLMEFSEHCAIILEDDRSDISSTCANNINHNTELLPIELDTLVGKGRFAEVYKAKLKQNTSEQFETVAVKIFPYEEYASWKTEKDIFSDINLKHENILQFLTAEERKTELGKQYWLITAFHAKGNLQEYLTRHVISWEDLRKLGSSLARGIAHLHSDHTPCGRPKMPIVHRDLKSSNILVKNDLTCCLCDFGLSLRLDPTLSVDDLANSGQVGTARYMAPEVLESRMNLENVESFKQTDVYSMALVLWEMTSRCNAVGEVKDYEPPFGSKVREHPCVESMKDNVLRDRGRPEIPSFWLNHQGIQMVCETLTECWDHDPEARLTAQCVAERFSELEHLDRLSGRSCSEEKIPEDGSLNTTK
Dual specificity protein kinase CLK1 (Homo sapiens), sequence (P49759 whole entry, looked up): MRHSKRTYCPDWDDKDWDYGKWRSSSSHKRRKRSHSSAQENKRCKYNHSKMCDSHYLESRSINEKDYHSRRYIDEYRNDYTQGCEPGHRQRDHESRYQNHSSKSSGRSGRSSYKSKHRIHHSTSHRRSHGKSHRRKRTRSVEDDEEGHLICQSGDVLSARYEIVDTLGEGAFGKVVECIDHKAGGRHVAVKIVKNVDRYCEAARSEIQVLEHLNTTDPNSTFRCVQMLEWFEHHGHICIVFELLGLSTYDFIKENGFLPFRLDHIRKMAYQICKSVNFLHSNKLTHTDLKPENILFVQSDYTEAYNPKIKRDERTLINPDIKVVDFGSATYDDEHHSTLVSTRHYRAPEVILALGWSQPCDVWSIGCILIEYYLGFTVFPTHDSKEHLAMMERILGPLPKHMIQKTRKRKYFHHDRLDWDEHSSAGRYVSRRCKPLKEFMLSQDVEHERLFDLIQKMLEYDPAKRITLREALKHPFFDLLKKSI
Ribosomal protein S6 kinase alpha-1 (Homo sapiens), sequence (Q15418 whole entry, looked up): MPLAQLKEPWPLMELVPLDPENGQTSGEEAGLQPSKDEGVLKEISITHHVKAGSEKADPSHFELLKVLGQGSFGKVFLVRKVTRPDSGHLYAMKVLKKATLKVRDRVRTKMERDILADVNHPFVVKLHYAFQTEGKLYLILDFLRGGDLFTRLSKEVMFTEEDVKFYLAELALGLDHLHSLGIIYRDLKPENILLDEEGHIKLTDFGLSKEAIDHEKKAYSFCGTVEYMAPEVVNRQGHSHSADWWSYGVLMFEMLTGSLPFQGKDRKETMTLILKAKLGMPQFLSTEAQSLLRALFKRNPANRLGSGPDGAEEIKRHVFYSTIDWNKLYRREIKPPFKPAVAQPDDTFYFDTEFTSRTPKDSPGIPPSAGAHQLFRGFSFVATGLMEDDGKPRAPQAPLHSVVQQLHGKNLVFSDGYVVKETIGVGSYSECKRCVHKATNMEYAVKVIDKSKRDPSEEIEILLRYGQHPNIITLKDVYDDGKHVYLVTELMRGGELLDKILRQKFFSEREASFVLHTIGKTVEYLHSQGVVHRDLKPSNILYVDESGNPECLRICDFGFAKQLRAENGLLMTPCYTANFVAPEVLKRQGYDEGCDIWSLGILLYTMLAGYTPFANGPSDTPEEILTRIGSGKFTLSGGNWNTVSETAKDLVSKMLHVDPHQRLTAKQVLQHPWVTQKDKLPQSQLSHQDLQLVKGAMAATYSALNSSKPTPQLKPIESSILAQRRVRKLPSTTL

With `N#CC1c2c([nH]c3c(Cl)c(Cl)ccc23)C(=O)NC12CCCCC2` (racemic), the ΔTm in assay [1] is -0.4 °C; in [2], 2.8 °C; in assay [3], 2.6 °C; in assay [4], 4.9 °C; in assay [5] it was 1.3 °C; in assay [6], 1 °C. For the same compound, the ΔTm is 0.5 °C in assay [7]; 2.4 °C in assay [8]; 1.1 °C in assay [9]; 5.4 °C in assay [10]; 5.7 °C in assay [11]; 3.4 °C in assay [12]. In addition, the ΔTm in assay [13] is 0.4 °C.
On to `Cn1c2c(c3ccc(Cl)c(Cl)c31)C(C#N)C1(CCOCC1)NC2=O` (stereo not drawn), for which the ΔTm in assay [1] was found to be 0 °C; in assay [2], 1.3 °C; in assay [3], 3.4 °C; in [4] it was 4.8 °C; in assay [5], 1 °C; in [6], 1.4 °C. For the same compound, the ΔTm in assay [7] was found to be 0.7 °C; in [14], 2.6 °C; in assay [8], 2.6 °C; in assay [9], 2.3 °C; in [10], 4.6 °C; in [11], 2.8 °C. Besides, the results for the ΔTm in assay [12] and in assay [13] were 3.1 °C and 0.6 °C, respectively.
Consider `CCN1CCC2(CC1)NC(=O)c1c(c3ccc(Cl)c(Cl)c3n1C)C2C#N` (racemic), for which the ΔTm in assay [1] was found to be 0.7 °C; in assay [2], 0.9 °C; in assay [3], 1.5 °C; in assay [4], 7.4 °C; in [5] it was 4.5 °C; in assay [6], 3.1 °C. The ΔTm in assay [7] was 2.1 °C; in assay [14], 0.3 °C; in assay [8], 0.2 °C; in assay [9] it was -0.5 °C; in assay [10], 4 °C; in [11] it was 1.8 °C. The ΔTm was determined as 4.6 °C in [12] and 0 °C in [13].
For the compound `Cn1c2c(c3ccccc31)C(C#N)C(C)(C)NC2=O` (stereo not drawn), the ΔTm in assay [1] is 0 °C; in [2] it was 0 °C; in assay [3], 1.8 °C; in assay [4] it was 0.9 °C; in assay [5], 0.4 °C; in assay [6] it was 0.5 °C. Moreover, the ΔTm in assay [7] stood at 1 °C; in assay [14], 2.9 °C; in [8], 0.6 °C; in [9], 1.1 °C; in assay [10], 2.4 °C; in [11], 1.4 °C. Further, the ΔTm in [12] was determined as 0.6 °C; in assay [13] it was 0.4 °C.
`CCC1(CC)NC(=O)c2c(c3ccc(Cl)c(Cl)c3n2C)C1C#N` (stereo not drawn): the ΔTm turned out to be 0 °C in assay [1]; 1.2 °C in assay [2]; 2 °C in assay [3]; 3.3 °C in assay [4]; 0.8 °C in assay [5]; 0.8 °C in [6]. In addition, the ΔTm stood at 0.6 °C in assay [7]; 5 °C in [14]; 1.7 °C in assay [8]; 1.2 °C in assay [9]; 3.5 °C in assay [10]; 2.8 °C in assay [11]. For the same compound, the ΔTm in assay [12] was 2.4 °C; in [13], 0.5 °C.
`Cn1c2c(c3ccc(Cl)c(Cl)c31)C(C#N)C(C)(C)NC2=O` (stereo not drawn): the ΔTm is -0.3 °C in assay [1]; 2.8 °C in [2]; 5.6 °C in [3]; 5.7 °C in [4]; 1.7 °C in assay [5]; 2.8 °C in assay [6]. In addition, the ΔTm was 2.2 °C in assay [7]; 8.1 °C in assay [14]; 2.2 °C in assay [8]; 2.8 °C in assay [9]; 6.4 °C in assay [10]; 4.3 °C in assay [11]. Moreover, the ΔTm in assay [12] worked out at 3.4 °C; in assay [13] it was 1.8 °C.
For `Cn1c2c(Cl)c(Cl)ccc2c2cc[nH]c(=O)c21`, the ΔTm in assay [1] was 0.1 °C; in [2] it was 3.3 °C; in assay [3], 1.4 °C; in [4] it was 4 °C; in [5], 1.2 °C; in assay [6], 0.3 °C. For the same compound, the thermal shift (ΔTm) in assay [7] turned out to be 2.3 °C; in assay [14] it was 10.1 °C; in assay [8] it was 4.6 °C; in assay [9], 8.2 °C; in [10] it was 4.6 °C; in [11] it was 3.2 °C. The shift in melting temperature (ΔTm) in assay [12] is 3.4 °C; in assay [13], 4.6 °C.
For `Cn1c2c(c3ccc(Cl)c(Cl)c31)C(C#N)C1(CCN(C(=O)OC(C)(C)C)CC1)NC2=O` (racemic), the ΔTm in [1] is 0.4 °C; in assay [2], -0.2 °C; in assay [3], -0.2 °C; in assay [4], 0.8 °C; in [5], 0.2 °C; in [6] it was 0.3 °C. For the same compound, the ΔTm in [7] was 0.3 °C; in assay [8], 0.3 °C; in assay [9], 0 °C; in assay [10], 0.5 °C; in [11], 0 °C; in assay [12], -0.2 °C. The ΔTm in assay [13] stood at 0 °C.
In the case of `Cn1c2c(c3ccc(Cl)c(Cl)c31)C(C#N)C1(CCNCC1)NC2=O` (racemic), the ΔTm was 4 °C in assay [1]; 1.4 °C in assay [2]; 3.9 °C in [3]; 10.7 °C in assay [4]; 6.1 °C in assay [5]; 5.8 °C in [6]. For the same compound, the ΔTm in [7] turned out to be 5.9 °C; in assay [8] it was 1.5 °C; in assay [9], 1 °C; in assay [10], 7 °C; in [11], 4.6 °C; in [12], 10.6 °C. Also, the ΔTm in [13] was 1 °C.

For the origin of these results see ChEMBL document CHEMBL1944596, “7,8-dichloro-1-oxo-β-carbolines as a versatile scaffold for the development of potent and selective kinase inhibitors with unusual binding modes” (J Med Chem, 2012).
